The values that follow come from ChEMBL document CHEMBL1629601, “In vitro susceptibility of field isolates of Leishmania donovani to Miltefosine and amphotericin B: correlation with sodium antimony gluconate susceptibility and implications for treatment in areas of endemicity” (2009).

What all share (format): functional
Test [1] has as its system Leishmania donovani. The test can be described thus: Decrease in LdRoS3 gene expression in Leishmania donovani K132 by RT-PCR method. Summed up:
(§1)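 VL field isolates of L. donovani. Transcript levels of LdMT or LdRos3 were measured by real-time RT-PCR with SYBR green and analysed by the 2−ΔΔCt method. The expression index is the ratio of gene expression to that of the standard L. donovani strain LdAG83, and a decrease is relative to LdAG83. Values are means of three independent experiments.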

For test [2], the system named is Leishmania donovani. The test is described as follows: Decrease in LdRoS3 gene expression in Leishmania donovani K135 by RT-PCR method. Summed up: as §1
Test [3] deals with Leishmania donovani. The test can be described thus: Decrease in LdMT gene expression in Leishmania donovani K216 by RT-PCR method. In short, it runs like this:
as §1

Test [4] deals with Leishmania donovani. The test can be described thus: Decrease in LdMT gene expression in Leishmania donovani K435 by RT-PCR method. Summed up: as §1
In test [5] the test system is Leishmania donovani. The test can be described thus: Decrease in LdMT gene expression in Leishmania donovani K59M20 by RT-PCR method. In short, it runs like this: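 MIL-resistant M20 parasites were generated by raising the MIL concentration stepwise up to 20 μg/ml. LdMT or LdRos3 expression was quantified by real-time RT-PCR (SYBR green, 2−ΔΔCt method) and reported as an expression index, the ratio to the standard strain LdAG83. A decrease is relative to LdAG83. Values are means of three independent experiments.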

The subject of test [6] is Leishmania donovani. The test is described as follows: Antimicrobial activity against Leishmania donovani K133 promastigote. The following applies: read-out: ED50 (the source's name).
Test [7] has as its system Leishmania donovani. The test can be described thus: Antimicrobial activity against Leishmania donovani K498 amastigote. The following applies: read-out: ED50 (the source's name).
Test [8] relates to Leishmania donovani. The test is described as follows: Antimicrobial activity against Leishmania donovani K439 amastigote. The note with it: read-out: ED50 (the source's name).
Test [9] concerns Leishmania donovani. The test can be described thus: Antimicrobial activity against Leishmania donovani K251 promastigote. The note with it: read-out: ED50 (the source's name).
Test [10] concerns Leishmania donovani. The test is described as follows: Antimicrobial activity against Leishmania donovani K192 promastigote. The note with it: read-out: ED50 (the source's name).
In test [11] the test system is Leishmania donovani. The test is described as follows: Antimicrobial activity against Leishmania donovani K251 amastigote. The following applies: read-out: ED50 (the source's name).
The test system of test [12] is Leishmania donovani. The test can be described thus: Antimicrobial activity against Leishmania donovani K149 promastigote. The following applies: read-out: ED50 (the source's name).
Test [13] relates to Leishmania donovani. The test can be described thus: Antimicrobial activity against Leishmania donovani K59 promastigote. The following applies: read-out: ED50 (the source's name).
Test [14] relates to Leishmania donovani. The test can be described thus: Antimicrobial activity against Leishmania donovani LdAG83 amastigote. The note with it: read-out: ED50 (the source's name).
The test system of test [15] is Leishmania donovani. The test is described as follows: Antimicrobial activity against Leishmania donovani K80 promastigote. The note with it: read-out: ED50 (the source's name).
Test [16] has as its system Leishmania donovani. The test is described as follows: Antimicrobial activity against Leishmania donovani K132 promastigote. The note with it: read-out: ED50 (the source's name).
For test [17], the system named is Leishmania donovani. The test can be described thus: Antimicrobial activity against Leishmania donovani K216 promastigote. The note with it: read-out: ED50 (the source's name).
The subject of test [18] is Leishmania donovani. The test can be described thus: Antimicrobial activity against Leishmania donovani K59M20 promastigote. The following applies: read-out: ED50 (the source's name).
Test [19] relates to Leishmania donovani. The test can be described thus: Decrease in LdMT gene expression in Leishmania donovani K59 by RT-PCR method. Summed up: as §1
For test [20], the system named is Leishmania donovani. The test can be described thus: Decrease in LdMT gene expression in Leishmania donovani K131 by RT-PCR method. Summed up:
(§2)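 LdMT transcript levels were measured by real-time RT-PCR with SYBR green and analysed by the 2−ΔΔCt method. They are expressed as an expression index, the ratio relative to reference strain LdAG83, and are the mean of three independent experiments.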

Test [21] relates to Leishmania donovani. The test can be described thus: Decrease in LdMT gene expression in Leishmania donovani K149 by RT-PCR method. In short, it runs like this:
as §2

In test [22] the test system is Leishmania donovani. The test can be described thus: Decrease in LdRoS3 gene expression in Leishmania donovani K429 by RT-PCR method. In short, it runs like this: as §1

≈ marks a conversion by molar mass, not a printed value. Where only a bound is given, the exact number is not on record here.

As to `CCCCCCCCCCCCCCCCOP(=O)([O-])OCC[N+](C)(C)C` [MILTEFOSINE], the “fold change (FC)” value with Leishmania donovani [1] is 55.55; with Leishmania donovani [2], 1.67; in the test on Leishmania donovani [3], 1.4; in the test with Leishmania donovani [4] it was 2.67; in the test with Leishmania donovani [5], 13.33; with Leishmania donovani [19], 2.84. The “fold change (FC)” value in the test on Leishmania donovani [20] came out at 2.43; in the test on Leishmania donovani [21], 1.08; in the test on Leishmania donovani [22] it was 8.85. Moreover, the EC50 is 0.83 µg/mL (≈ 2.04 µM) in the test on Leishmania donovani [6]; 1.65 µg/mL (≈ 4.05 µM) with Leishmania donovani [7]; 1.07 µg/mL (≈ 2.63 µM) with Leishmania donovani [8]; 0.4 µg/mL (≈ 0.981 µM) in the test on Leishmania donovani [9]; 1.91 µg/mL (≈ 4.69 µM) with Leishmania donovani [10]; 1.59 µg/mL (≈ 3.9 µM) in the test with Leishmania donovani [11]. The EC50 is 1.56 µg/mL (≈ 3.83 µM) with Leishmania donovani [12]; 1.19 µg/mL (≈ 2.92 µM) in the test on Leishmania donovani [13]; 0.85 µg/mL (≈ 2.09 µM) in the test with Leishmania donovani [14]; 1.58 µg/mL (≈ 3.88 µM) in the test with Leishmania donovani [15]; 0.53 µg/mL (≈ 1.3 µM) with Leishmania donovani [16]; 0.76 µg/mL (≈ 1.86 µM) in the test with Leishmania donovani [17]. The EC50 in the test on Leishmania donovani [18] is more than 15 µg/mL.
